Inhibition and IC50 data for one compound are collected here from ChEMBL document CHEMBL5661979, “Pharmacological inhibition of BMK1 suppresses tumor growth through promyelocytic leukemia protein” (Cancer Cell, 2010).

The source made the active and inactive calls. No cut-off for these calls is given here.

Test [1] is described as follows: Inhibition of HGK/MINK/TNIK in human HeLa cells lysate at 10 uM pre incubated for 15 mins followed by ADP acyl phosphate probe addition and measured after 10 mins by LC-MS/MS analysis relative to control. The conditions noted are these: 25 min, condition cancer.
Test [2] deals with Ribosomal protein S6 kinase alpha-1 (Homo sapiens, UniProt Q15418). The test is described as follows: Inhibition of RSK1 domain 2 K2 site in human HeLa cells lysate pre incubated for 15 mins followed by ADP acyl phosphate probe addition and measured after 10 mins by LC-MS/MS analysis. It is filed as subcellular.
Test [3] deals with Calcium/calmodulin-dependent protein kinase type 1D (Homo sapiens, UniProt Q8IU85). The test is described as follows: Inhibition of CAMK1d in human HeLa cells lysate pre incubated for 15 mins followed by ADP acyl phosphate probe addition and measured after 10 mins by LC-MS/MS analysis. It is filed as subcellular. The gist of the method: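 KiNativ-type profiling in HeLa lysate (5 mg/mL total protein). Lysate preincubated 15 min with inhibitor at 50, 10, 2, 0.8 or 0 μM, then ATP or ADP acylphosphate probe added (5 μM final) for 10 min. Reaction stopped with urea and analysed by targeted MS, using up to four fragment ions per kinase peptide-probe conjugate. % inhibition calculated against untreated lysate. Duplicate reactions.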

The target of test [4] is Interleukin-1 receptor-associated kinase 4 (Homo sapiens, UniProt Q9NWZ3). Briefly: Inhibition of IRAK4 in human HeLa cells lysate pre incubated for 15 mins followed by ADP acyl phosphate probe addition and measured after 10 mins by LC-MS/MS analysis. It is filed as subcellular.
The target in test [5] is Serine/threonine-protein kinase PLK1 (Homo sapiens, UniProt P53350). The test is described as follows: Inhibition of PLK1 splice variant in human HeLa cells lysate at 50 uM pre incubated for 15 mins followed by ADP acyl phosphate probe addition and measured after 10 mins by LC-MS/MS analysis relative to control. Conditions: time 25.0 min. Format: subcellular.
Test [6] deals with T1, Serine/threonine-protein kinase Nek9 (Homo sapiens) (UniProt Q8TD19).
T1 sequence (whole entry): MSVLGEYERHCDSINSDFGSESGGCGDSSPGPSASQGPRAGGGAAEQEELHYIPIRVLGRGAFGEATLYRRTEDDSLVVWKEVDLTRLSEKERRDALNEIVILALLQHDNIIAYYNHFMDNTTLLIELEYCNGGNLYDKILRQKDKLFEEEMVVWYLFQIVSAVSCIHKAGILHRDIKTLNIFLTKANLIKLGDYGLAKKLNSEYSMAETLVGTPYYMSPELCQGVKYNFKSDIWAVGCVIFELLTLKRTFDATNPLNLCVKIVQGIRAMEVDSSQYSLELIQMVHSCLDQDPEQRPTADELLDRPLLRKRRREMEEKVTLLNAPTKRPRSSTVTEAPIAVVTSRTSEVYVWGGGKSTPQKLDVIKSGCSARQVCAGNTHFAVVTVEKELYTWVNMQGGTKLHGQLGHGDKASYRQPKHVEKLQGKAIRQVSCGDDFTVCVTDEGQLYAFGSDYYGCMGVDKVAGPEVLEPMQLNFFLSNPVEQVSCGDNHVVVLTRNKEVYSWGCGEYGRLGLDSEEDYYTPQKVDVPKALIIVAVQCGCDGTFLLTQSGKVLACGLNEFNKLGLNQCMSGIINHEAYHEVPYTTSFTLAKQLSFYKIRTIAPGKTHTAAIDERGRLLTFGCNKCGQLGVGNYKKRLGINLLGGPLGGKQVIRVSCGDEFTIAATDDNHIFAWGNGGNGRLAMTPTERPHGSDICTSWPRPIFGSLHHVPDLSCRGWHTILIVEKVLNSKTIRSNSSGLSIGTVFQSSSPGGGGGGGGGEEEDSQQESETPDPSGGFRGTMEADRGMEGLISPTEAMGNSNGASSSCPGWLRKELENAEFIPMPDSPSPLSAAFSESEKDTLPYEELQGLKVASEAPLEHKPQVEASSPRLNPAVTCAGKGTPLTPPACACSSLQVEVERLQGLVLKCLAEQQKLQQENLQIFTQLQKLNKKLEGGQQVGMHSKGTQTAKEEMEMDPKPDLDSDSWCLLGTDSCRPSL
Briefly: Inhibition of NEK9 in human HeLa cells lysate at 2 uM pre incubated for 15 mins followed by ADP acyl phosphate probe addition and measured after 10 mins by LC-MS/MS analysis relative to control. Format: subcellular. Conditions: time 25.0 min.

Test [7] is described as follows: Inhibition of PCTAIRE2/PCTAIRE3 in human HeLa cells lysate pre incubated for 15 mins followed by ADP acyl phosphate probe addition and measured after 10 mins by LC-MS/MS analysis. It is filed as subcellular.
The target in test [8] is Phosphatidylinositol 4-kinase beta (Homo sapiens, UniProt Q9UBF8). The test is described as follows: Inhibition of PIK4CB in human HeLa cells lysate pre incubated for 15 mins followed by ATP acyl phosphate probe addition and measured after 10 mins by LC-MS/MS analysis. It is filed as subcellular.
For test [9], the target named is T2, Dual specificity mitogen-activated protein kinase kinase 5 (Homo sapiens) (UniProt Q13163).
T2 sequence (whole entry): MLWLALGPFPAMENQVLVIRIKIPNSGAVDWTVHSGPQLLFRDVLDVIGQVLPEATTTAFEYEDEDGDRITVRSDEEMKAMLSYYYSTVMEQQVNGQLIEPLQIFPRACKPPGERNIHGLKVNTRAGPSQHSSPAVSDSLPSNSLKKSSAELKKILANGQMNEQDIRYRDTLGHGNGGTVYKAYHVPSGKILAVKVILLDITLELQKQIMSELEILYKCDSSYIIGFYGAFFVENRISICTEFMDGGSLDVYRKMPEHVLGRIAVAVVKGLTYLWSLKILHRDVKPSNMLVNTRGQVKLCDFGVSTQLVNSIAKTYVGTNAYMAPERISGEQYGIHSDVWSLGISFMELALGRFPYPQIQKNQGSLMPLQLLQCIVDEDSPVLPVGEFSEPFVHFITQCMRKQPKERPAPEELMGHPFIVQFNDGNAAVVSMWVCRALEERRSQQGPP
Briefly: Inhibition of MAP2K5 in human HeLa cells lysate upto 50 uM pre incubated for 15 mins followed by ADP acyl phosphate probe addition and measured after 10 mins by LC-MS/MS analysis. It is filed as subcellular. The conditions noted are these: time 25.0 min.

The nature of test [10]: Inhibition of SRC/FYN/YES in human HeLa cells lysate at 10 uM pre incubated for 15 mins followed by ATP acyl phosphate probe addition and measured after 10 mins by LC-MS/MS analysis relative to control. The conditions noted are these: 25 min, condition cancer.
The target of test [11] is Ribosomal protein S6 kinase beta-2 (Homo sapiens, UniProt Q9UBS0). The test is described as follows: Inhibition of P70S6KB in human HeLa cells lysate at 2 uM pre incubated for 15 mins followed by ATP acyl phosphate probe addition and measured after 10 mins by LC-MS/MS analysis relative to control. It is filed as subcellular. Conditions: time 25.0 min.
The target in test [12] is Ribosomal protein S6 kinase beta-1 (Homo sapiens, UniProt P23443). The test is described as follows: Inhibition of P70S6K in human HeLa cells lysate pre incubated for 15 mins followed by ATP acyl phosphate probe addition and measured after 10 mins by LC-MS/MS analysis. It is filed as subcellular.
For test [13], the target named is Cyclin-dependent kinase 16 (Homo sapiens, UniProt Q00536). The test is described as follows: Inhibition of PCTAIRE1 in human HeLa cells lysate pre incubated for 15 mins followed by ADP acyl phosphate probe addition and measured after 10 mins by LC-MS/MS analysis. Format: subcellular.
The target in test [14] is Mitogen-activated protein kinase kinase kinase 20 (Homo sapiens, UniProt Q9NYL2). Briefly: Inhibition of ZAK in human HeLa cells lysate pre incubated for 15 mins followed by ATP acyl phosphate probe addition and measured after 10 mins by LC-MS/MS analysis. It is filed as subcellular.

Sequence of Interleukin-1 receptor-associated kinase 4 (Q9NWZ3 whole entry, canonical isoform): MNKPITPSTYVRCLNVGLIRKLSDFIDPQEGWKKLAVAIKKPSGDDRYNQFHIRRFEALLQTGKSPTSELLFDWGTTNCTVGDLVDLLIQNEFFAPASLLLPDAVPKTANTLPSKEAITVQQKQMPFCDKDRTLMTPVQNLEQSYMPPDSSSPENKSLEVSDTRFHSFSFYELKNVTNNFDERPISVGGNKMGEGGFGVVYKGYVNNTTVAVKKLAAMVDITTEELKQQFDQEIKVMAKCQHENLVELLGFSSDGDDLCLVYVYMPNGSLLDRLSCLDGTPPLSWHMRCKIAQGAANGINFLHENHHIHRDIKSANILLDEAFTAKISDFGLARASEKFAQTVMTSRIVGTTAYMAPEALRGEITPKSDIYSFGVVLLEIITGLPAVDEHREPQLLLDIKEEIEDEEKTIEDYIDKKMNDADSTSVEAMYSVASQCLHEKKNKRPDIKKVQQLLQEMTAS
Sequence of Calcium/calmodulin-dependent protein kinase type 1D (Q8IU85 whole entry, the tested form may be a part): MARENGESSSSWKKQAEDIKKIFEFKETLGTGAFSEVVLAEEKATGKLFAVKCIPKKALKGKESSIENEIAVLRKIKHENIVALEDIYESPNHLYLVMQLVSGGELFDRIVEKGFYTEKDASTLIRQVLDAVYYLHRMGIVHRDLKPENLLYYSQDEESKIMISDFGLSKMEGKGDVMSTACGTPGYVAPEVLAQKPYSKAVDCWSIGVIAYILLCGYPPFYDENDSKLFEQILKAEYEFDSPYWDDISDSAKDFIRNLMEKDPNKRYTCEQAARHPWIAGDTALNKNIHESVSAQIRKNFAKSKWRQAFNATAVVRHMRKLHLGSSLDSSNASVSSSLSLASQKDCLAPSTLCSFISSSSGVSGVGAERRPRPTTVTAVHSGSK
Sequence of Phosphatidylinositol 4-kinase beta (Q9UBF8 whole entry): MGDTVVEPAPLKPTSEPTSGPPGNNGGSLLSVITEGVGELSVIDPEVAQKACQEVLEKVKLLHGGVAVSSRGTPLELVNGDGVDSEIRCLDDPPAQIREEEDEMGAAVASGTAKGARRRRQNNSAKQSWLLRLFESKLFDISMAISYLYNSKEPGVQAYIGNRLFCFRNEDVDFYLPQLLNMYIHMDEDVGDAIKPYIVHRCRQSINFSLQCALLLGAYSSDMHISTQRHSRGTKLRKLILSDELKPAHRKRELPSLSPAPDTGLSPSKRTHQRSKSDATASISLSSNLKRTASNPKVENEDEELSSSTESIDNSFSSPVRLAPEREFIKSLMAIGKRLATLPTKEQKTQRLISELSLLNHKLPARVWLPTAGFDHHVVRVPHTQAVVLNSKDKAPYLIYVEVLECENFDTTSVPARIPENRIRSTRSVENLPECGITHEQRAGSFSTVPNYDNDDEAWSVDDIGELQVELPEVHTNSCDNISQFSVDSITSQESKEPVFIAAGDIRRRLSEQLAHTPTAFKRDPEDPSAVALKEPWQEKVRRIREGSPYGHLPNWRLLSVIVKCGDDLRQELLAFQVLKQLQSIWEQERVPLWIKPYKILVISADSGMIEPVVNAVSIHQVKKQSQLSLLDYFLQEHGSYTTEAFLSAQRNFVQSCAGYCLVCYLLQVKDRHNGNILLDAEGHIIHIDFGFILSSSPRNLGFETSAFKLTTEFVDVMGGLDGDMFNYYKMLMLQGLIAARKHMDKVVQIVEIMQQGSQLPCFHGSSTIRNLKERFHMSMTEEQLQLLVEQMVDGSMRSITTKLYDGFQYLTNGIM
Sequence of Ribosomal protein S6 kinase alpha-1 (Q15418 whole entry, the tested form may be a part): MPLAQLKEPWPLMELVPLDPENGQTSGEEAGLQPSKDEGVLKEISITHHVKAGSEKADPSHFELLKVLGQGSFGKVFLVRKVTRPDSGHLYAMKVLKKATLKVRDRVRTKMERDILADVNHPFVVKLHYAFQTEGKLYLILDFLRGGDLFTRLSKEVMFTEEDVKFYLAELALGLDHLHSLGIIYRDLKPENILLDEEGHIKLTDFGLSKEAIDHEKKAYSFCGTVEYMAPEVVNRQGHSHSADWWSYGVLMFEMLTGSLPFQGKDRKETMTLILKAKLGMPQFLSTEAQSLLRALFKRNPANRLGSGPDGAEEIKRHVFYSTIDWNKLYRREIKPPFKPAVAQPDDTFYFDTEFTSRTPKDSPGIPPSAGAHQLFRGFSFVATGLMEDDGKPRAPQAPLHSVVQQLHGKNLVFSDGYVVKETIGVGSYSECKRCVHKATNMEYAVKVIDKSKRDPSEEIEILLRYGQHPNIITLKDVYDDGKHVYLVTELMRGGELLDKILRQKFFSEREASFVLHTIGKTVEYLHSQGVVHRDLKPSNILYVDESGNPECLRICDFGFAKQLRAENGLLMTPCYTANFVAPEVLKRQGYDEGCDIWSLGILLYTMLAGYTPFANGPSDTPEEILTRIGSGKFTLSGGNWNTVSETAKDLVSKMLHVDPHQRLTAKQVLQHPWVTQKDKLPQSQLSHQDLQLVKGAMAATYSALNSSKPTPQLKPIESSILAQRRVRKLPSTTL
Sequence of Serine/threonine-protein kinase PLK1 (P53350 whole entry, canonical isoform): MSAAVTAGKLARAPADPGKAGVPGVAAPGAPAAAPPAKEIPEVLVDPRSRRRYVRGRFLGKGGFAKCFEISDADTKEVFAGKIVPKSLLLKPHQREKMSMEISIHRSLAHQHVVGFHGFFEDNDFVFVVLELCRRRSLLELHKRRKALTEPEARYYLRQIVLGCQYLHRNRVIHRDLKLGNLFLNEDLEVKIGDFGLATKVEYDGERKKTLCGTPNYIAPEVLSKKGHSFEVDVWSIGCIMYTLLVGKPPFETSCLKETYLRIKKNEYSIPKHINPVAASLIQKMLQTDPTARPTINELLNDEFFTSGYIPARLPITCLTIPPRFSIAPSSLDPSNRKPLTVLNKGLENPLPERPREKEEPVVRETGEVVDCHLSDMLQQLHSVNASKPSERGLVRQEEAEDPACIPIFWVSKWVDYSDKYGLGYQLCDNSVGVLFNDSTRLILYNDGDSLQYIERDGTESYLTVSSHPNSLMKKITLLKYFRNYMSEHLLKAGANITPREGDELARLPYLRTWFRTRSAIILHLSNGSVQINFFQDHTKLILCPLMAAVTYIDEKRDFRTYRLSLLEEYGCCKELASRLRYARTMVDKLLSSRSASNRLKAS
Sequence of Cyclin-dependent kinase 16 (Q00536 whole entry): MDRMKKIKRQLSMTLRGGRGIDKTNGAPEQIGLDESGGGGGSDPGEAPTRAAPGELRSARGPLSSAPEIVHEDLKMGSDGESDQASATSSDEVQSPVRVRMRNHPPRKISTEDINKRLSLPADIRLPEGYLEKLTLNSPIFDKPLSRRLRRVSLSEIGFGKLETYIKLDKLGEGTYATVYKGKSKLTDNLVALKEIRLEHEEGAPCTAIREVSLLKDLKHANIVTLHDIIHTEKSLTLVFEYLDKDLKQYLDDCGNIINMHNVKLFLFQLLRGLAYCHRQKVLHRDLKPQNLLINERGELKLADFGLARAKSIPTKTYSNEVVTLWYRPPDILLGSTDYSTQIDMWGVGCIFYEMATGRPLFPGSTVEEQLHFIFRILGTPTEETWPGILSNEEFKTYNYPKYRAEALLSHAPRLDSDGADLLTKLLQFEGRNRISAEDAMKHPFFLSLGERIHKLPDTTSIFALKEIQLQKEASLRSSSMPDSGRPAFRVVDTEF
Sequence of Ribosomal protein S6 kinase beta-1 (P23443 whole entry): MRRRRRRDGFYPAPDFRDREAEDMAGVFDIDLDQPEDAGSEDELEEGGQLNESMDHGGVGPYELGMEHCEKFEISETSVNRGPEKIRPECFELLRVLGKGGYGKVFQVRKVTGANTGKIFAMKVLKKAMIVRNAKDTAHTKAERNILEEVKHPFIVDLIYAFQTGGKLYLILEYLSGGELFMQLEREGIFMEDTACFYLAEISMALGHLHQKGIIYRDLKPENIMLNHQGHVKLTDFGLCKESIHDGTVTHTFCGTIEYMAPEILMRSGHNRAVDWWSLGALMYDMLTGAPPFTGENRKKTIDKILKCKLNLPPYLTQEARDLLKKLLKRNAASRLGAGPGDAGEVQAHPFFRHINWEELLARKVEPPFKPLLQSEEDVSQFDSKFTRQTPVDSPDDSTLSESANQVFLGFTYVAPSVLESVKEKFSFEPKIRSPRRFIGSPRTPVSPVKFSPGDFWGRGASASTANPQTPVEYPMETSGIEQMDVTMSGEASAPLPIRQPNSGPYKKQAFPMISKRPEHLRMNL
Sequence of Ribosomal protein S6 kinase beta-2 (Q9UBS0 whole entry): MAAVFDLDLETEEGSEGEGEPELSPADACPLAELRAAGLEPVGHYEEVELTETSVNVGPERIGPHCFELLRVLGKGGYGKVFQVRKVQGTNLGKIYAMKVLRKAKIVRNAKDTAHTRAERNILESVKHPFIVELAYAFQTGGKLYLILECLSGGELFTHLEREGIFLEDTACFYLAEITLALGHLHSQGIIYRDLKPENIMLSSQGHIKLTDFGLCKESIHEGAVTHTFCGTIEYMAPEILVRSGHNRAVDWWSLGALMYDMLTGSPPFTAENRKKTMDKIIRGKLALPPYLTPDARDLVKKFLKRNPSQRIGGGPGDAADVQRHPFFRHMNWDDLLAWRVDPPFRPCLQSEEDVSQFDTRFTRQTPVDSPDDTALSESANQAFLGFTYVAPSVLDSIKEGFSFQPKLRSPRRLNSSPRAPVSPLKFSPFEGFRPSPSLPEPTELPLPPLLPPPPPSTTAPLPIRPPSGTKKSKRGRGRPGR

Turning to `CCOc1cc(N2CCC(O)CC2)ccc1Nc1ncc2c(n1)N(C)c1ccccc1C(=O)N2C`, the inhibition at 10 µM in [1] was -25.3%; in test [10] it was -68.3%. The IC50 in test [2] is 31 µM; in [3] it was greater than 50 µM; in test [4] it was greater than 50 µM; in test [7], greater than 50 µM; in test [8], 34 µM; in test [12], greater than 50 µM. In addition, the IC50 in test [13] and in [14] was greater than 50 µM throughout. For the same compound, the inhibition came to 13.3% in [5], 0.3% in test [6] and 1.9% in [11]. Also, the inhibition result in [9] is “inactive”.
